One may read the IC50 as the midpoint of a concentration-inhibition curve.

Activity calls are given as the source filed them. The calls are words filed in the database; no cut-off is given here.

22 molecules from ChEMBL document CHEMBL4699512, “Synthesis of non-nucleoside anti-viral cyclopropylcarboxacyl hydrazones and initial anti-HSV-1 structure-activity relationship studies” (Bioorg Med Chem Lett, 2020) can be followed below.

One data set relates to Human alphaherpesvirus 1. Description: Antiviral activity against recombinant EGFP/RFP expressing Herpes simplex virus 1 KOS infected in iPSC-neurons assessed as decrease in proportion of fluorescent cells compound added 2 hr post infection incubated for 48 hrs by flow cytometry analysis. The format is functional, organism-based. The following applies: Induced pluripotent stem cell-derived neuron. Summed up: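 iPSC-derived neurons infected with recombinant HSV-1 derived from strain KOS, expressing EGFP from the early ICP0 promoter and monomeric RFP from the glycoprotein C promoter. Infection was scored as the proportion of fluorescent cells. Controls were uninfected cells, virus alone, and virus with acyclovir as positive control. The protocol follows the group's earlier procedure.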
As to `O=C(N/N=C/c1ccc(Br)cc1)C1CC1(c1ccccc1)c1ccccc1` (stereo unspecified), the result was inactive.
As to `O=C(N/N=C/c1cccs1)C1CC1(c1ccccc1)c1ccccc1` (stereo unspecified), the outcome was Active.
On to `COc1cc(/C=N/NC(=O)C2CC2(c2ccccc2)c2ccccc2)ccc1O` (stereo unspecified), for which the outcome was inactive.
`O=C(N/N=C/c1ccc(F)cc1F)C1CC1(c1ccccc1)c1ccccc1` (stereo unspecified): the result was inactive.
Take `O=C(N/N=C/c1ccccc1Cl)C1CC1(c1ccccc1)c1ccccc1` (stereo unspecified): the result was Active.
Still for that read-out and setting: next, `COc1cc(/C=N/NC(=O)C2CC2(c2ccccc2)c2ccccc2)cc(OC)c1OC` (stereo unspecified): “Active”; `O=C(N/N=C/c1ccc(Br)o1)C1CC1(c1ccccc1)c1ccccc1` (stereo unspecified): “inactive”; `O=C(N/N=C/c1cccnc1)C1CC1(c1ccccc1)c1ccccc1` (stereo unspecified): “inactive”.
As to `O=C(N/N=C/c1ccc[nH]1)C1CC1(c1ccc(OC(F)(F)F)cc1)c1ccc(OC(F)(F)F)cc1` (stereo unspecified), the outcome was Active.
Turning to `CN(C)c1ccc(/C=N/NC(=O)C2CC2(c2ccccc2)c2ccccc2)cc1` (stereo unspecified), the outcome was inactive.
With `Nc1nc2c(ncn2COCCO)c(=O)[nH]1` [ACYCLOVIR], the outcome was Active.
Consider `O=C(N/N=C/c1ccc2c(c1)OCO2)C1CC1(c1ccccc1)c1ccccc1` (stereo unspecified), for which the result was Active.
Still for that read-out and setting: under `O=C(N/N=C/c1ccc[nH]1)C1CC1(c1ccccc1)c1ccccc1` (stereo unspecified) stands “Active”; under `O=C(N/N=C/c1ccco1)C1CC1(c1ccccc1)c1ccccc1` (stereo unspecified), “Active”.
For the molecule `O=C(N/N=C/c1ccc([N+](=O)[O-])cc1)C1CC1(c1ccccc1)c1ccccc1` (stereo unspecified), the outcome was inactive.
Still for that read-out and setting: under `O=C(N/N=C/c1ccccn1)C1CC1(c1ccccc1)c1ccccc1` (stereo unspecified) stands “Active”; under `O=C(N/N=C1/CCCc2ccccc21)C1CC1(c1ccccc1)c1ccccc1` (stereo unspecified), “inactive”; under `O=C(N/N=C/c1c[nH]c2ccccc12)C1CC1(c1ccccc1)c1ccccc1` (stereo unspecified), “Active”.
On the same count and under the same terms, under `O=C(N/N=C/c1ccccn1)C1CC1(c1ccc(OC(F)(F)F)cc1)c1ccc(OC(F)(F)F)cc1` (stereo unspecified) stands “Active”.
On to `O=C(N/N=C/C1CCCCC1)C1CC1(c1ccccc1)c1ccccc1` (stereo unspecified), for which the result was Active.
Take `O=C(N/N=C/c1c[nH]cn1)C1CC1(c1ccccc1)c1ccccc1` (stereo unspecified): the outcome was inactive.
Regarding `O=C(N/N=C/c1ncc[nH]1)C1CC1(c1ccccc1)c1ccccc1` (stereo unspecified), the result was inactive.

The next data set relates to Human alphaherpesvirus 1. In words: Antiviral activity against Herpes simplex virus 1 infected in neuronal progenitor cells assessed as decrease in fluorescent cells. The settings on record: Human alphaherpesvirus 1, Neuronal cell line. Format: functional, organism-based.
As to `O=C(N/N=C/c1ccc[nH]1)C1CC1(c1ccc(OC(F)(F)F)cc1)c1ccc(OC(F)(F)F)cc1` (stereo unspecified), the IC50 is 14.1 µM.
Consider `Nc1nc2c(ncn2COCCO)c(=O)[nH]1` [ACYCLOVIR], for which the IC50 was found to be 27.4 µM.

A further data set deals with Neuronal cell line. In words: Cytotoxicity against human neuronal progenitor cells assessed as cell viability at 25 uM. The format is cell-based.
Settings: not given
On to `O=C(N/N=C/c1ccc[nH]1)C1CC1(c1ccc(OC(F)(F)F)cc1)c1ccc(OC(F)(F)F)cc1` (stereo unspecified), for which the Activity entry was “Non-Toxic”.

For a further data set, the system named is Human alphaherpesvirus 1. In words: Potency index, ratio of acyclovir IC50 to compound IC50 for antiviral activity against HSV-1 infected in neuronal progenitor cells. The format is functional, Neuronal cell line.
Settings: not given
Take `O=C(N/N=C/c1ccc[nH]1)C1CC1(c1ccc(OC(F)(F)F)cc1)c1ccc(OC(F)(F)F)cc1` (stereo unspecified): the “Ratio IC50” value is 2.
